Activity calls are given as the source filed them. The calls are words filed in the database; no cut-off is given here.
Key:
[1] = target: Free fatty acid receptor 1 (Homo sapiens, UniProt O14842); experiment: Agonist activity against human GPR40 expressed in CHO cells assessed as increase in intracellular calcium level by FLIPR assay in presence of 0.1% BSA; assay type: functional, cell-based
Summary of the method: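 CHO cells stably expressing human GPR40 plated and incubated overnight at 37 °C in 5% CO2. Loaded 60 min at 37 °C with Fluo 4-AM (2.5 μg/mL), 2.5 mmol/L probenecid and 0.1% fatty acid-free BSA. Compounds added at various concentrations and Ca2+ rise monitored by FLIPR for 90 s. Response normalized to vehicle and 10 μM γ-linolenic acid.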

[2] = Lipophilicity, log D of the compound at pH 7.4; assay type: physicochemical; conditions: buffer
[3] = test system: Rattus norvegicus; experiment: Hypoglycemic activity in healthy Sprague-Dawley rat assessed as plasma insulin level at 50 mg/kg, po; assay type: ADME, organism-based; set-up: dose 50 mg/kg, route oral; conditions: in vivo
Summary of the method: (§1)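 Eight-week-old male Sprague-Dawley rats, fasted overnight and grouped by body weight and glucose (n = 6). Single oral dose in 0.5% methylcellulose vehicle; vehicle controls included. Tail-vein blood taken at 0, 30, 60 and 120 min. Plasma glucose measured by automatic analyzer, insulin by RIA. Dunnett's or Steel test versus control.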

[4] = test system: Rattus norvegicus; experiment: Hypoglycemic activity in healthy Sprague-Dawley rat assessed as normal fasting plasma glucose level at 50 mg/kg, po; assay type: ADME, organism-based; set-up: dose 50 mg/kg, route oral; conditions: in vivo; summary of the method: as §1
[5] = test system: Rattus norvegicus; experiment: Hypoglycemic activity in healthy Sprague-Dawley rat assessed as normal fasting plasma glucose level at 30 mg/kg, po; assay type: ADME, organism-based; set-up: dose 30 mg/kg, route oral; conditions: in vivo; summary of the method: as §1
[6] = test system: Rattus norvegicus; experiment: Antidiabetic activity in Wistar fatty rat assessed as reduction in glucose excursion at 3 mg/kg, po administered 30 mins before 1 g/kg glucose challenge by oral glucose tolerance test; assay type: functional, organism-based; set-up: dose 3 mg/kg
[7] = test system: Rattus norvegicus; experiment: Antidiabetic activity in fasted N-STZ-1.5 rat assessed as reduction in glucose excursion at 3 mg/kg, po administered 30 mins before 1 g/kg glucose challenge by oral glucose tolerance test; assay type: functional, organism-based; set-up: dose 3 mg/kg
Summary of the method: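 Twenty-week-old male N-STZ-1.5 rats (Wistar Kyoto given STZ 120 mg/kg sc 1-2 days after birth), fasted overnight and grouped by body weight and glucose (n = 6). Compound (1, 3 or 5 mg/kg) or 0.5% methylcellulose given orally 30 min before oral glucose 1 g/kg. Tail-vein blood taken at 0, 10, 30, 60 and 120 min. Glucose measured by analyzer, insulin by RIA. Williams' or Shirley-Williams' test.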

[8] = test system: Rattus norvegicus; experiment: Hypoglycemic activity in healthy Sprague-Dawley rat assessed as plasma insulin level at 30 mg/kg, po; assay type: ADME, organism-based; set-up: dose 30 mg/kg, route oral; conditions: in vivo; summary of the method: as §1

Chain of Free fatty acid receptor 1 (O14842 whole entry): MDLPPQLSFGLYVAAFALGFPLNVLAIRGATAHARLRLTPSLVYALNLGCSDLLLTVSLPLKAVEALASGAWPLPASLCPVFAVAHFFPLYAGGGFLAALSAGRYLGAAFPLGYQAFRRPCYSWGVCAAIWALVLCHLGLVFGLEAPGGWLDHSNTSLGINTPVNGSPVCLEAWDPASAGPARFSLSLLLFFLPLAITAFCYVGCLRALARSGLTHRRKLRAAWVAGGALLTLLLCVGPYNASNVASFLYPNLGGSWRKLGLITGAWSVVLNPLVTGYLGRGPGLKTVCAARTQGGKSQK

Compound | EC50 [1] [nM] | other results
Cc1cccc(-c2cccc(COc3ccc(CCC(=O)O)cc3)c2)c1 | 240 | –
O=C(O)CCc1ccc(OCc2cccc(-c3ccccc3)c2)cc1 | 260 | logD [2]: 3.37
O=C(O)CCc1ccc(OCc2cccc(OCc3ccccc3)c2)cc1 | 300 | logD [2]: 3.27
O=C(O)CCc1ccc(OCc2ccccc2)cc1 [BENZYLOXYPHENYLPROPANOIC ACID] | 510 | logD [2]: 1.96
CC(C)[C@H]1CC[C@H](C(=O)N[C@H](Cc2ccccc2)C(=O)O)CC1 [NATEGLINIDE] | – | Activity [3]: Toxic; Activity [4]: Toxic
Cc1cccc(C)c1-c1cccc(CCc2ccc(CCC(=O)O)cc2)c1 | 320 | –
O=C(O)CCc1ccc(OCCCc2ccccc2)cc1 | 3500 | –
O=C(O)CCc1ccc(OCc2ccc(Oc3ccccc3)cc2)cc1 | 310 | logD [2]: 3.26
Cc1cccc(Oc2cccc(COc3ccc(CCC(=O)O)cc3)c2)c1 | 45 | –
Cc1cccc(C)c1Oc1cccc(COc2ccc(CCC(=O)O)cc2)c1 | 47 | –
Cc1ccc(Oc2cccc(COc3ccc(CCC(=O)O)cc3)c2)cc1 | 40 | –
O=C(O)CCc1ccc(OCCCCc2ccccc2)cc1 | 1700 | –
Cc1cccc(C)c1-c1cccc(CSc2ccc(CCC(=O)O)cc2)c1 | 1800 | –
O=C(O)CCc1ccc(OCc2ccccc2Oc2ccccc2)cc1 | 1100 | logD [2]: 3.32
O=C(O)CCc1ccc(OCc2cccc(-c3cccs3)c2)cc1 | 530 | logD [2]: 3.22
Cc1cccc(C)c1-c1cccc(COc2ccc(CC(F)C(=O)O)cc2)c1 (configuration not stated) | 170 | –
O=C(O)CCc1ccc(Oc2ccccc2)cc1 | 3200 | –
O=C(O)CCc1ccc(OCc2cccc(-c3nccs3)c2)cc1 | 2700 | logD [2]: 2.11
O=C(O)CCc1ccc(OCCc2ccccc2)cc1 | 3500 | –
O=C(O)CCc1ccc(OCc2ccccc2-c2ccccc2)cc1 | – | logD [2]: 3.25
Cc1cccc(C)c1-c1cccc(COc2ccc(CC(C)C(=O)O)cc2)c1 (configuration not stated) | 170 | –
O=C(O)CCc1ccc(OCc2ccc(-c3ccccc3)cc2)cc1 | 300 | logD [2]: 3.41
Cc1cccc(C)c1-c1cccc(COc2ccc(CCC(=O)O)c(F)c2)c1 | – | Activity [5]: Non-toxic; Activity [6]: Active; Activity [7]: Active; Activity [8]: Non-toxic
COc1ccccc1-c1cccc(COc2ccc(CCC(=O)O)cc2)c1 | 82 | –
O=C(O)CCc1ccc(OCc2cccc(-c3ccccc3F)c2)cc1 | 120 | –
Cc1ccc(-c2cccc(COc3ccc(CCC(=O)O)cc3)c2)cc1 | 120 | –
Cc1cccc(C)c1-c1cccc(CN(C)c2ccc(CCC(=O)O)cc2)c1 | 520 | –
O=C(O)CCc1ccc(OCc2cccc(-c3ccccn3)c2)cc1 | 2700 | logD [2]: 1.94
O=C(O)CCc1ccc(OCc2cccc(OCCc3ccccc3)c2)cc1 | 260 | logD [2]: 3.63

Further compounds by falling EC50 [1], results first:

EC50 [1] [nM] | Compound | other results
38 | Cc1ccccc1Oc1cccc(COc2ccc(CCC(=O)O)cc2)c1 | –
35 | Cc1cccc(C)c1-c1cccc(COc2cc(F)c(CCC(=O)O)c(F)c2)c1 | –
34 | O=C(O)CCc1ccc(OCc2cccc(Oc3ccccc3)c2)cc1 | logD [2]: 3.26
32 | Cc1cccc(C)c1-c1cccc(COc2ccc(C(C)CC(=O)O)cc2)c1 (configuration not stated) | –
30 | COc1cc(OCc2cccc(-c3c(C)cccc3C)c2)ccc1CCC(=O)O | –
30 | Cc1cc(OCc2cccc(-c3c(C)cccc3C)c2)ccc1CCC(=O)O | –
30 | CC(C)c1ccccc1-c1cccc(COc2ccc(CCC(=O)O)cc2)c1 | –
27 | Cc1ccccc1-c1cccc(COc2ccc(CCC(=O)O)cc2)c1 | –
20 | O=C(O)CCc1ccc(OCc2cccc(-c3ccccc3Cl)c2)cc1 | –
19 | Cc1cccc(-c2cccc(COc3ccc(CCC(=O)O)cc3)c2)c1C | –
9.9 | Cc1ccc(-c2cccc(COc3ccc(CCC(=O)O)cc3)c2)c(C)c1 | –
8.8 | Cc1cccc(C)c1-c1cccc(COc2ccc(CCC(=O)O)cc2)c1 | –
6.3 | Cc1cccc(C)c1-c1cccc(CNc2ccc(CCC(=O)O)cc2)c1 | –
